# Laboratory results reported in ChEMBL document CHEMBL1146511, “Cytotoxic compounds from Mundulea chapelieri from the Madagascar Rainforest” (J Nat Prod, 2004).
# Tested on: A2780
# Assay: Cytotoxicity against human A2780 cells
# Assay type: functional, cell-based
# Method in brief: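 A2780 human ovarian cancer cells; growth-inhibition assay run per an earlier published protocol, with actinomycin D as positive control; value is the concentration that inhibited growth by 50% (IC50).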
row,Structure (SMILES),IC50 [µg/mL]
1,C=C(C)[C@H]1Cc2c(ccc3c2O[C@@H]2COc4cc(OC)c(OC)cc4[C@]2(O)C3=O)O1 [ROTENOLONE],0.5
2,CC1(C)C=Cc2c(c3c(c4c2O[C@H](c2ccccc2)[C@@H](O)C4=O)OC(C)(C)C=C3)O1,20
3,CC1(C)C=Cc2c(c3c(c4c2O[C@H](c2ccccc2)CC4=O)OC(C)(C)C=C3)O1,33
4,COc1cc2c(cc1OC)[C@]1(O)C(=O)c3ccc4c(c3O[C@@H]1CO2)C=CC(C)(C)O4 [TEPHROSIN],9.1
5,COc1c(-c2coc3cc4c(cc3c2=O)CC(O)C(C)(C)O4)ccc2c1C=CC(C)(C)O2 (stereo unspecified) [MUNDULONE],13
6,CC(C)=CCc1c2c(c(O)c3c1O[C@H](c1ccccc1)[C@@H](O)C3=O)C=CC(C)(C)O2 [MUNDULINOL],25
7,COc1cc(OC)c2c(c1CC=C(C)C)O[C@H](c1ccccc1)CC2=O [CANDIDONE],23
8,C=C[C@@]1(C)C[C@@H](OC(C)=O)[C@H](C(C)(C)O)C[C@@H]1C(=C)C,17
9,CC(C)=CCc1c(O)c2c(c3c1OC(C)(C)C=C3)O[C@H](c1ccccc1)[C@@H](O)C2=O [ISOMUNDULINOL],18
10,C=C(C)[C@H]1Cc2c(ccc3c2O[C@@H]2COc4cc(OC)c(OC)cc4[C@@H]2C3=O)O1 [ROTENONE],0.7
11,COc1c(-c2coc3cc4c(cc3c2=O)C=CC(C)(C)O4)ccc2c1C=CC(C)(C)O2 [MUNETONE],20
